ChEMBL document CHEMBL1128279, “Potent inhibitors of human inosine monophosphate dehydrogenase type II. Fluorine-substituted analogues of thiazole-4-carboxamide adenine dinucleotide” (J Med Chem, 1995)

Legend:
[1] = biological target: Inosine-5'-monophosphate dehydrogenase 2 (Homo sapiens) (UniProt P12268); assay: Inhibitory binding constant was determined against human Inosine-5'-monophosphate dehydrogenase 2 (IMPDH type II) from intercept of Michaelis-Menten plot
Summary of the method: (§1)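 Human IMPDH type II, stored at -70 °C in 20 mM Tris-HCl pH 8, 20 mM KCl, 1 mM EDTA, 1 mM DTT, thawed and filtered before use. Assay at 37 °C, started by adding enzyme, with saturating IMP. NADH formation read at 340 nm for 2–10 min. NAD at 20, 40, 80 and 160 µM, with two or three inhibitor levels. Kii (intercept) and Kis (slope) obtained by direct least-squares fit to the noncompetitive equation.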

[2] = biological target: Inosine-5'-monophosphate dehydrogenase 2 (Homo sapiens) (UniProt P12268); assay: Inhibitory binding constant was determined against human Inosine-5'-monophosphate dehydrogenase 2 (IMPDH type II) from slope of Michaelis-Menten plot; summary of the method: as §1

Chain of Inosine-5'-monophosphate dehydrogenase 2 (Homo sapiens) (P12268 2-514 limits assumed): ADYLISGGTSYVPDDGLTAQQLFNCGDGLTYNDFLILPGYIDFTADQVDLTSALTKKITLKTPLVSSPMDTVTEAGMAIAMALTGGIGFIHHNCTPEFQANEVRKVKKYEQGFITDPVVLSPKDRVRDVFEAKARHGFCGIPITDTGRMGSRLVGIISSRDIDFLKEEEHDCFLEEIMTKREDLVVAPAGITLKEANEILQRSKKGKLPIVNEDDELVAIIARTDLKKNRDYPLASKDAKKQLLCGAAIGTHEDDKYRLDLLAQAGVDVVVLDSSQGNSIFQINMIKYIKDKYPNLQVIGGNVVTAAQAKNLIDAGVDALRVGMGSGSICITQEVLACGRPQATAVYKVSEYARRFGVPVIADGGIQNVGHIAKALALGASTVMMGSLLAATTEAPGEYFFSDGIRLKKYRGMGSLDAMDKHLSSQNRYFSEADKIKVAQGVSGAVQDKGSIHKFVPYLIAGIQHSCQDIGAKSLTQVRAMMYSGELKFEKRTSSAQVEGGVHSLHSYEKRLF

Row | Structure (SMILES) | Kii [1] [µM] | Kis [2] [µM]
1 | NC(=O)c1csc([C@@H]2O[C@H](COP(=O)(O)OP(=O)(O)OC[C@@H]3O[C@H](n4cnc5c(N)ncnc54)[C@@H](O)[C@H]3F)[C@@H](O)[C@H]2O)n1 | 0.7 | 1.5
2 | NC(=O)c1csc([C@@H]2O[C@H](COP(=O)(O)OP(=O)(O)OC[C@@H]3O[C@H](n4cnc5c(N)ncnc54)[C@@H](F)[C@H]3O)[C@@H](O)[C@H]2O)n1 | 0.5 | 6
3 | NC(=O)c1csc([C@@H]2O[C@H](COP(=O)(O)OP(=O)(O)OC[C@@H]3O[C@H](n4cnc5c(N)ncnc54)[C@H](F)[C@H]3O)[C@@H](O)[C@H]2O)n1 | 2.9 | 13

Further lines, results first:

Row | Kii [1] [µM] | Kis [2] [µM] | Structure (SMILES)
4 | 0.19 | 0.3 | NC(=O)c1csc([C@H]2O[C@@H](COP(=O)(O)OP(=O)(O)OC[C@H]3O[C@@H](n4cnc5c(N)ncnc54)[C@H](O)[C@@H]3O)[C@H](O)[C@@H]2O)n1
5 | 0.17 | 0.3 | NC(=O)c1csc([C@@H]2O[C@H](COP(=O)(O)C(F)(F)P(=O)(O)OC[C@@H]3O[C@H](n4cnc5c(N)ncnc54)[C@@H](O)[C@H]3O)[C@@H](O)[C@H]2O)n1
6 | 0.11 | – | NC(=O)c1csc([C@@H]2O[C@H](COP(=O)(O)CP(=O)(O)OC[C@@H]3O[C@H](n4cnc5c(N)ncnc54)[C@@H](O)[C@H]3O)[C@@H](O)[C@H]2O)n1
